Assay [1] has as its target T1, Adenosine receptor A1 (Homo sapiens, UniProt P30542).
T1 sequence (P30542 whole entry): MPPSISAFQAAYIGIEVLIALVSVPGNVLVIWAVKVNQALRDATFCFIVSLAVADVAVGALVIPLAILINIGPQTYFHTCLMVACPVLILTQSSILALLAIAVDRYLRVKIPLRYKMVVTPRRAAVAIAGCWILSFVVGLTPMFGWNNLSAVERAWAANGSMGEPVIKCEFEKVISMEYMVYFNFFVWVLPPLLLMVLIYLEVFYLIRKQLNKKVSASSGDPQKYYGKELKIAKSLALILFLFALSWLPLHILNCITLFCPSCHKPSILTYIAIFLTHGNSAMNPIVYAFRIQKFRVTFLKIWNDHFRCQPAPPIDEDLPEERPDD
Kind of assay: Displacement of [3H]DPCPX from human adenosine A1 receptor expressed in CHO cells. The format is cell-based. An outline of the steps:
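Competition binding against [³H]DPCPX (K_D 1.6 nM) at human A1 receptors expressed in CHO cells. Ki was derived by nonlinear regression, mean ± SEM, n = 3.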

Assay [2] concerns the target T2, Adenosine receptor A2a (Homo sapiens, UniProt P29274). Kind of assay: Displacement of [3H]ZM 241385 from human adenosine A2a receptor expressed in HEK293 cells at 1 uM. The format is cell-based. An outline of the steps:
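Single-point screen at 1 µM for % displacement of specific [³H]ZM 241385 binding at human A2A receptors in HEK 293 cells, n = 2.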
A general note: In a radioligand displacement assay an active substance lowers the binding of a labelled ligand.

In a further assay the target is T3, Adenosine receptor A3 (Homo sapiens, UniProt P0DMS8).
T3 sequence (P0DMS8 whole entry): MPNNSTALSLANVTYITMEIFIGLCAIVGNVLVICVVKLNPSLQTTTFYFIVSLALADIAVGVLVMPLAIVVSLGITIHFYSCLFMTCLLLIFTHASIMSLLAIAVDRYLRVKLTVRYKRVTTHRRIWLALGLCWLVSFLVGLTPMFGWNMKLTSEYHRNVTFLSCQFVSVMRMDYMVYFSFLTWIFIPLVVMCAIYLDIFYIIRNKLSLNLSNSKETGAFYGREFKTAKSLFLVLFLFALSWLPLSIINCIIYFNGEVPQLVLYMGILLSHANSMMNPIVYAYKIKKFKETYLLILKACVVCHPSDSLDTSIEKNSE
Kind of assay: Displacement of [125I]AB-MECA from human adenosine A3 receptor expressed in HEK293 cells. The format is cell-based.

The target of assay [3] is T2, Adenosine receptor A2a. Kind of assay: Displacement of [3H]ZM 241385 from human adenosine A2a receptor expressed in HEK293 cells. The format is cell-based. Put shortly: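 Radioligand competition using [³H]ZM 241385 (K_D 1.0 nM) at human A2A receptors expressed in HEK 293 cells. Ki was obtained by nonlinear regression, ± SEM, n = 3.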
The target of assay [4] is T4, Adenosine receptor A1 (Homo sapiens) (UniProt P30542).
T4 sequence (whole entry): T1 sequence (P30542 whole entry)
Kind of assay: Displacement of [3H]DPCPX from human adenosine A1 receptor expressed in CHO cells at 1 uM. The format is cell-based. An outline of the steps:
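Inhibition of specific [³H]DPCPX binding to human A1 receptors in CHO cells by test compound at 1 µM, reported as % displacement, n = 2.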

Assay [5] addresses T4, Adenosine receptor A1 (Homo sapiens). Kind of assay: Activity against human adenosine A1 receptor in CHO cells by increase of forskolin-induced cAMP production at 100 nM. The format is functional, cell-based. To be noted: filed as antagonist. Put shortly: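 Human A1-expressing CHO monolayers were preincubated 30 min at 37 °C with adenosine deaminase (0.8 IU/mL), rolipram and cilostamide (50 µM each) in HEPES/DMEM pH 7.4. Test compound at 100 nM was added for 10 min, then forskolin 10 µM for 15 min, and the reaction was stopped with ice-cold 0.1 M HCl. cAMP was measured by [³H]cAMP competition for PKA. Forskolin alone was set at 100% and CPA 1 µM at 0%. At least three experiments in duplicate.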
On the technique in general: Changes in cAMP serve as a functional read-out for many G protein-coupled receptors.

Assay [6] has the same target. Kind of assay: (§1) Activity against human adenosine A1 receptor in CHO cells assessed by the antagonizing effect of 100 nM CPA on forskolin-induced cAMP production. The format is functional, cell-based. Put shortly:
(§2)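 Whole-cell cAMP assay in CHO cells expressing human A1 receptor, 2 × 10⁵ cells/well grown overnight as a monolayer. Cells were pretreated 30 min at 37 °C with adenosine deaminase 0.8 IU/mL, rolipram 50 µM and cilostamide 50 µM in HEPES/DMEM pH 7.4. Compound was then given against 100 nM CPA, followed by forskolin 10 µM for 15 min. cAMP was measured by [³H]cAMP/PKA competition. A full concentration-response curve gave K_B.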

In assay [7] the target is Adenosine receptors; A1 & A2a (Homo sapiens) (UniProt P30542+P29274). Kind of assay: Selectivity for human adenosine A1 receptor over adenosine A2a receptor. The format is protein assay. An outline of the steps:
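Ki values from radioligand displacement binding at each receptor. Human A1 expressed in CHO cells with [3H]DPCPX (KD 1.6 nM); human A2A expressed in HEK 293 cells with [3H]ZM 241385 (KD 1.0 nM). Ki from nonlinear regression, mean ± SEM (n = 3); selectivity compares the A1 and A2A Ki values.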

For assay [8], the target named is T1, Adenosine receptor A1. The description is as §1. The format is functional, cell-based. Put shortly: as §2

The source made the active and inactive calls. The rule behind the calls is not given here.

Broadly, the Ki is the equilibrium dissociation constant of an inhibitor or competing ligand from its target. Low readings indicate tighter binding, high ones weaker binding. Broadly, the IC50 is the concentration needed to halve the response being measured. Read a low IC50 as greater potency.

T2 sequence (P29274 whole entry): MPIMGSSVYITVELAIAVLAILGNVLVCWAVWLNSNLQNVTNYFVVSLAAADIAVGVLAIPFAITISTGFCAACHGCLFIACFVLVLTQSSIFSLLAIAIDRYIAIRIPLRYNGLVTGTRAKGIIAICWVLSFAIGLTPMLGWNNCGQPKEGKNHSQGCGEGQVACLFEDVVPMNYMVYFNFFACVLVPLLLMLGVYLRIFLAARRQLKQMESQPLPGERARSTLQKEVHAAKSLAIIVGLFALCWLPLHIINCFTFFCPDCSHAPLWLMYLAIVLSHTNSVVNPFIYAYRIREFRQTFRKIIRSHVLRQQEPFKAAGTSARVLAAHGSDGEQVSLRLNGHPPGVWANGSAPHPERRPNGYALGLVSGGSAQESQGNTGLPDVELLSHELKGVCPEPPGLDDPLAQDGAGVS
Adenosine receptors; A1 & A2a (Homo sapiens), sequence (P29274 whole entry, looked up, one chain of several): as the sequence (P29274 whole entry) above

Take `Clc1ccc(-c2[nH]c(-c3ccccc3)nc3nc(C4CCCCC4)nc2-3)cc1Cl`: the Ki on Adenosine receptor A1 [1] was 37 nM. This compound also gave an Activity at Adenosine receptor A2a [2] of 20.3%.
On Adenosine receptor A2a [2], `Clc1ccc(-c2[nH]c(-c3ccccc3)nc3nc(C4CCCCC4)nc2-3)cc1` displayed an Activity of 24%.
Consider `Cc1ccc(-c2nc(-c3ccccc3)c3[nH]cnc3n2)cc1`, for which the Ki on Adenosine receptor A3 worked out at 9.4 nM; at Adenosine receptor A1 [1], 4 nM; at Adenosine receptor A2a [3], 289 nM.
In the case of `Clc1ccc(-c2nc(-c3ccccc3)nc3nc(C4CCCCC4)[nH]c23)cc1`, the Ki on Adenosine receptor A3 came to 243 nM; on Adenosine receptor A1 [1] it was 25 nM.
`COc1ccc(-c2nc(-c3ccc(OC)cc3)c3[nH]cnc3n2)cc1`: the results for the Activity (in assay [4]; on Adenosine receptor A2a [2]) were 40% and 37%, respectively. At Adenosine receptor A3, this compound came in with a Ki of 165 nM.
As for `c1ccc(-c2nc(-c3ccccc3)c3[nH]c(-c4ccccc4)nc3n2)cc1`, the Ki at Adenosine receptor A3 is 49 nM; on Adenosine receptor A1 [1], 21 nM; on Adenosine receptor A2a [3], 66 nM.
For the compound `COc1ccc(-c2[nH]c(-c3ccccc3)nc3nc(C4CCCCC4)nc2-3)cc1`, the Ki at Adenosine receptor A3 turned out to be 138 nM; at Adenosine receptor A1 [1], 3.7 nM. This compound registered an Activity at Adenosine receptor A2a [2] of 27%.
For the compound `Clc1ccc(-c2nc(-c3ccccc3)c3[nH]cnc3n2)cc1`, the Ki on Adenosine receptor A3 was 94 nM; at Adenosine receptor A1 [1], 27 nM; at Adenosine receptor A2a [3], 315 nM.
The compound `Cc1ccc(-c2[nH]c(-c3ccccc3)nc3nc(C4CCCCC4)nc2-3)cc1` had an Activity at Adenosine receptor A2a [2] of 9%.
Consider `CC(C)c1nc2[nH]c(-c3ccccc3)nc(-c3ccccc3)c-2n1`, for which the Activity result in [5] was “Antagonist”. Also, the results for the Ki at Adenosine receptor A3, at Adenosine receptor A1 [1] and at Adenosine receptor A2a [3] were 9.5 nM, 0.82 nM and 148 nM, respectively.
Regarding `CCCc1nc2nc(-c3ccccc3)nc(-c3ccccc3)c2[nH]1`, the results for the Ki on Adenosine receptor A3, at Adenosine receptor A1 [1] and at Adenosine receptor A2a [3] were 17 nM, 4.4 nM and 167 nM, respectively.
For the compound `c1ccc(-c2nc(-c3ccccc3)c3nc(C4CCCC4)nc-3[nH]2)cc1`, the Ki on Adenosine receptor A3 was 35 nM; on Adenosine receptor A1 [1], 0.29 nM; on Adenosine receptor A2a [3], 55 nM. For the same compound, the outcome in assay [6] was Active. The Ratio Ki in assay [7] was determined as 190.
`Cc1ccc(-c2nc(-c3ccc(C)cc3)c3[nH]cnc3n2)cc1`: the Ki on Adenosine receptor A3 was found to be 9.3 nM; at Adenosine receptor A1 [1], 235 nM. Further, the Activity at Adenosine receptor A2a [2] amounted to 4%.
Take `COc1ccc(-c2nc(-c3ccccc3)c3[nH]cnc3n2)cc1`: the Ki at Adenosine receptor A3 came out at 4 nM; at Adenosine receptor A1 [1], 32 nM. The compound further registered an Activity on Adenosine receptor A2a [2] of 47%.
With `Cn1c(C2CCCCC2)nc2c(-c3ccccc3)nc(-c3ccccc3)nc21`, the Activity in [4] was 24%; at Adenosine receptor A2a [2], 0%.
`c1ccc(-c2nc(-c3ccccc3)c3nc(C4CCCCC4)nc-3[nH]2)cc1`: the Ki worked out at 200 nM at Adenosine receptor A3, 0.73 nM at Adenosine receptor A1 [1] and 118 nM at Adenosine receptor A2a [3]. This compound had an IC50 at Adenosine receptor A1 [8] of 477 nM.
For the compound `Cc1ccc(-c2nc(-c3ccccc3)nc3nc(C4CCCCC4)[nH]c23)cc1`, the Ki at Adenosine receptor A1 [1] turned out to be 36 nM.
Take `Clc1ccc(-c2nc(-c3ccc(Cl)cc3)c3[nH]cnc3n2)cc1`: the Activity amounted to 21% in assay [4] and 11% at Adenosine receptor A2a [2]. At Adenosine receptor A3, this compound yielded a Ki of 68 nM.
Consider `c1ccc(-c2nc(-c3ccccc3)c3[nH]cnc3n2)cc1`, for which the Ki at Adenosine receptor A3 stood at 38 nM; on Adenosine receptor A1 [1] it was 4.1 nM; at Adenosine receptor A2a [3] it was 53 nM.

The record behind these values is ChEMBL document CHEMBL1147670, “2,6-disubstituted and 2,6,8-trisubstituted purines as adenosine receptor antagonists” (J Med Chem, 2006).
